The results in this text go back to ChEMBL document CHEMBL2321816, “Synthesis and antitumor evaluation of arctigenin derivatives based on antiausterity strategy” (Eur J Med Chem, 2013).

The structures appear in SMILES notation. Activity calls are given as the source filed them. The calls are words filed in the database; no cut-off is given here.

The test system of series [1] is PANC-1. The series is described as follows: Cytotoxicity against human PANC1 cells assessed as cell viability after 3 hrs by WST-8 cells. In kind it is functional. The procedure, abridged: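 PANC-1 cells, 2 × 10⁴/well, grown 24 h in DMEM at 37 °C in 5% CO₂. Cells were PBS-washed and then exposed 24 h to serial dilutions in nutrient-deprived medium or in normal DMEM. After a PBS wash, WST-8 in DMEM was added for 3 h and A450 was read. Viability was taken against blank and control from the mean of three wells. PC50 is the concentration killing 50% of cells preferentially in NDM.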
Background: Tetrazolium assays rely on reduction of a dye to a coloured formazan, in cell work by metabolically active cells.

The species entered for series [2] is Mus musculus. The series is described as follows: Toxicity in human Capan1 cells injected BALB/cAJcl-nu-nu mouse assessed as behavior at 50 ug for 6 days in a week upto 28th days treatment started on 15th day tumor injection. As to conditions: capan-1, 144 h. In kind it is organism-based. In short, it runs like this: (§1)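 Female BALB/cAJcl-nu/nu mice, five weeks old, injected s.c. on the right back with 5 × 10⁶ CAPAN-1 cells in DMEM. At two weeks, mice with tumors around 5 mm were randomized to treatment or vehicle groups. Drug was given from a DMSO stock (10 mg/mL) diluted in saline, 0.2 mL i.p., 6 days/week for 4 weeks. Body weight and tumor size were taken weekly. Tumors were weighed wet at the end.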

Series [3] is filed under the species Mus musculus. The series is described as follows: Toxicity in human Capan1 cells injected BALB/cAJcl-nu-nu mouse assessed as body weight at 50 ug for 6 days in a week upto 28th days treatment started on 15th day tumor injection. In kind it is organism-based. As to conditions: capan-1, 144 h. The procedure, abridged: as §1
Series [4] has as its system CAPAN-1. The experiment in a line: Antitumor activity against human Capan1 cells injected into BALB/cAJcl-nu-nu mouse assessed as reduction in tumor weight at 50 ug for 6 days in a week upto 28th days treatment started on 15th day tumor injection. In kind it is functional. In short, it runs like this:
as §1

Consider `CCCOc1cc(C[C@H]2C(=O)OC[C@@H]2Cc2ccc(OC)c(OCCC)c2)ccc1O`, for which the PC50 in series [1] is 13.6 µM.
In the case of `CCCCOc1cc(C[C@H]2C(=O)OC[C@@H]2Cc2ccc(OC)c(OC)c2)ccc1O`, the PC50 in series [1] turned out to be 7.14 µM.
The same measure, in the same setting: as for `CCOc1ccc(C[C@H]2COC(=O)[C@@H]2Cc2ccc(O)c(OC)c2)cc1OC`, the figure is 0.49 µM.
Still for that read-out and setting: the figure for `CCCOc1cc(C[C@H]2C(=O)OC[C@@H]2Cc2ccc(OC)c(OC)c2)ccc1O` is 3.74 µM.
Still for that read-out and setting: as for `COc1ccc(C[C@H]2COC(=O)[C@@H]2Cc2ccc(O)c(OCCO)c2)cc1OC`, the figure is 7.7 µM.
Consider `CCOc1cc(C[C@H]2C(=O)OC[C@@H]2Cc2ccc(OC)c(OCC)c2)ccc1O`, for which the PC50 in series [1] came to 0.66 µM.
The same measure, in the same setting: the figure for `COc1ccc(C[C@H]2COC(=O)[C@@H]2Cc2ccc(O)c(OC(C)C)c2)cc1OC` is 4.16 µM.
Still for that read-out and setting: as for `CCOc1ccc(C[C@H]2COC(=O)[C@@H]2Cc2ccc(O)c(OC)c2)cc1OCC`, the figure is 4.85 µM; as for `CCOc1cc(C[C@H]2COC(=O)[C@@H]2Cc2ccc(O)c(OC)c2)ccc1OC`, 4.71 µM.
On the same count and under the same terms, the figure for `CCCOc1cc(C[C@H]2C(=O)OC[C@@H]2Cc2ccc(OCC)c(OCCC)c2)ccc1O` is 28.6 µM.
In the case of `CCCCCCOc1cc(C[C@H]2C(=O)OC[C@@H]2Cc2ccc(OC)c(OC)c2)ccc1O`, the PC50 in series [1] stood at 3.89 µM.
Still for that read-out and setting: the figure for `CCOc1cc(C[C@H]2C(=O)OC[C@@H]2Cc2ccc(OCC)c(OC)c2)ccc1O` is 4.77 µM; for `CCOc1cc(C[C@H]2C(=O)OC[C@@H]2Cc2ccc(OC)c(OC)c2)ccc1O` it is 3.74 µM.
Still for that read-out and setting: as for `CCCOc1cc(C[C@H]2C(=O)OC[C@@H]2Cc2ccc(OC)c(OCC)c2)ccc1O`, the figure is 3.54 µM.
As to `CCOc1cc(C[C@H]2C(=O)OC[C@@H]2Cc2ccc(OCC)c(OCC)c2)ccc1O`, the Activity result in series [2] and in series [3] was “Non-toxic” in each case. Moreover, the PC50 in series [1] was determined as 0.78 µM. Moreover, the inhibition result in series [4] is “Active”.
`COc1cc(C[C@H]2C(=O)OC[C@@H]2Cc2ccc(OC)c(OC)c2)ccc1O` [ARCTIGENIN]: the Activity result in series [2] and in series [3] was “Non-toxic” in each case. Besides, the PC50 in series [1] worked out at 0.8 µM. Further, the inhibition result in series [4] was “Active”.
